Measured values reported in ChEMBL document CHEMBL1126688, “Interphenylene 7-oxabicyclo[2.2.1]heptane oxazoles. Highly potent, selective, and long-acting thromboxane A2 receptor antagonists” (J Med Chem, 1993).

Legend:
Homo sapiens [1] = species on record: Homo sapiens; experiment: Inhibitory activity against platelet aggregation, induced by U-46619 in human platelet rich plasma; assay type: functional
Method in brief: (§1)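 Human platelet-rich plasma. Aggregation was induced by exogenous arachidonic acid or by the TxA2 mimetic U-46,619, each at a single fixed agonist level. I50 was taken as the antagonist concentration giving 50% inhibition of aggregation.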

Thromboxane A2 receptor = molecular target: T1, Thromboxane A2 receptor (Homo sapiens, UniProt P21731); experiment: Inhibitory binding activity against TXA2 receptor in human platelet membrane, using [3H]-SQ 29548 as the radioligand
T1 sequence (P21731 whole entry): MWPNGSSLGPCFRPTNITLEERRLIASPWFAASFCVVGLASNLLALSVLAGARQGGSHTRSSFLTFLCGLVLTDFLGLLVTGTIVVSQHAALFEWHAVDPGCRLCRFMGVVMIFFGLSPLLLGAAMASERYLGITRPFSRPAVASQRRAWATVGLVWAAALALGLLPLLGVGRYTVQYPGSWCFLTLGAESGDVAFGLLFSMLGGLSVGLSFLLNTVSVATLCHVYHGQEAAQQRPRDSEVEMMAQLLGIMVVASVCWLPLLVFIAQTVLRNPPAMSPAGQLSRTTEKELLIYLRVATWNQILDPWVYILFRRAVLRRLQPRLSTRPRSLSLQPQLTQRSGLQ
Method in brief: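 Competition binding of [3H]-SQ 29,548 to TxA2 receptors in human platelet membranes, measured as inhibition of specific binding. Kd (inhibition constant) was calculated from each compound's I50 value. A slope factor is also reported.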

Mus musculus [2] = experiment: In vivo duration of action required to prevent death in mice, after i.v. administration of U-46619 (2 mg/kg) at 0.2 mg/kg p.o.; settings: po
[3] = Partition coefficient (logP); assay type: physicochemical; settings: octanol/water
Method in brief: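 log P came from reversed-phase TLC Rm values on C18 plates. Eluent was acetone in 0.5 M aqueous KBr, buffered with 0.25 N triethylammonium phosphate to pH 7.3. Values were converted with a calibration curve built from shake-flask partition coefficients (pH 7.0) of seven oxabicycloheptane compounds spanning a range of lipophilicities.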

Homo sapiens [4] = species on record: Homo sapiens; experiment: Inhibitory activity against platelet aggregation, induced by arachidonic acid in human platelet rich plasma; assay type: functional; method in brief: as §1
Mus musculus [5] = experiment: In vivo duration of action required to prevent death in mice, after iv administration of U-46619 (2 mg/kg) at 10 mg/kg po administration of compound

With `O=C(O)CCc1ccccc1CC1C2CCC(O2)C1c1nc(C(=O)NCCc2ccc(Cl)cc2)co1` (stereo not drawn) the IC50 (Homo sapiens [1]; read-out: I50) was 14 nM, the Kd (Thromboxane A2 receptor) was 1.3 nM and the T50 (Mus musculus [2]) was 22.7 h. It also gave a logP [3] of 1.55, an IC50 (Homo sapiens [4]; read-out: I50) of 4 nM and a T50 (Mus musculus [5]) of 38.7 h.

In the case of `CC(C)(C)NC(=O)c1coc(C2C3CCC(O3)C2Cc2ccccc2CCC(=O)O)n1` (stereo not drawn), the IC50 (Homo sapiens [1]; read-out: I50) is reported as 61 nM, the Kd (Thromboxane A2 receptor) is reported as 19 nM and the T50 (Mus musculus [2]) is reported as 7.4 h. It also gave a logP [3] of -0.02 and an IC50 (Homo sapiens [4]; read-out: I50) of 12 nM.

`CCCCCCCNC(=O)c1coc(C2C3CCC(O3)C2Cc2ccccc2CCC(=O)O)n1` (stereo not drawn) gave a Kd (Thromboxane A2 receptor) of 0.2 nM, a T50 (Mus musculus [2]) of 9.5 h and a logP [3] of 2.88. The T50 (Mus musculus [5]) was 27.4 h.

Compound `O=C(O)CCc1ccccc1CC1C2CCC(O2)C1c1nc(C(=O)NCCCCC2CCCCC2)co1` (stereo not drawn) has a T50 (Mus musculus [2]) of 22.5 h, a logP [3] of 3.93 and a T50 (Mus musculus [5]) of 49.6 h.

In the case of `CC(C)(C)CCNC(=O)c1coc(C2C3CCC(O3)C2Cc2ccccc2CCC(=O)O)n1` (stereo not drawn), the IC50 (Homo sapiens [1]; read-out: I50) is reported as 28 nM, the Kd (Thromboxane A2 receptor) is reported as 2.9 nM and the T50 (Mus musculus [2]) is reported as 13.5 h. The logP [3] was 1.23 and the IC50 (Homo sapiens [4]; read-out: I50) was 8 nM.

With `C#CCCCCCNC(=O)c1coc(C2C3CCC(O3)C2Cc2ccccc2CCC(=O)O)n1` (stereo not drawn) the IC50 (Homo sapiens [1]; read-out: I 50) was 31 nM, the Kd (Thromboxane A2 receptor) was 4.7 nM and the T50 (Mus musculus [2]) was 11.1 h. It also gave a logP [3] of 0.87 and an IC50 (Homo sapiens [4]; read-out: I 50) of 14 nM.

In the case of `CCCCCNC(=O)c1coc(C2C3CCC(O3)C2Cc2ccccc2CCC(=O)O)n1` (stereo not drawn) [BMS-180291], the IC50 (Homo sapiens [1]; read-out: I50) is reported as 21 nM, the Kd (Thromboxane A2 receptor) is reported as 4 nM and the T50 (Mus musculus [2]) is reported as 14.4 h. The logP [3] was 1.61 and the T50 (Mus musculus [5]) was 29.4 h.
